MrgX1 antag = blocks BAM8-22 activation of human MrgX1 receptor. Q96LB2. B-score at 10 µM. actives 1.3% (n = 310,000). MRGX1-HEK293 calcium flux, Fluo-4, BAM8-22 antagonism; stronger effect = lower value. AID 588676;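 active = calcium-response B-score plate-corrected more than 3 library SD below zero, starting fluorescence within 5 deviations, no agonist response on first addition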;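 note: peak minus trough fluorescence over baseline after final BAM8-22 challenge near maximal dose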
Target sequence (Q96LB2 whole entry, looked up): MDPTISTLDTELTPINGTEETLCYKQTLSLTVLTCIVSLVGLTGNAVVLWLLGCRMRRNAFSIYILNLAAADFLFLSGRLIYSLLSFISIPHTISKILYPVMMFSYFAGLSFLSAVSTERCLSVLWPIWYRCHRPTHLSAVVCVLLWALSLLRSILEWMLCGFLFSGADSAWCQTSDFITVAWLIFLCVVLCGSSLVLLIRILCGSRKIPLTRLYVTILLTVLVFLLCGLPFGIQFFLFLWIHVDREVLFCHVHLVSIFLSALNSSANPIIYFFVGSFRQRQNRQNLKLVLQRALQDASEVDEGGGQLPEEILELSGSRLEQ
MrgX1 allo act = human MrgX1 positive allosteric modulation, primary screen | B-score at 10 µM | Q96LB2 | MrgX1-HEK293, Fluo-4 calcium flux, FDSS; stronger effect = higher value | actives 0.63% (n = 310,000) | AID 588675;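 active = plate-corrected calcium response at least 3 library SD above typical, normal starting fluorescence, not activating the receptor alone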;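 note: compound read alongside a low EC10 to EC30 dose of BAM8-22 agonist; peak minus trough fluorescence over baseline measured at the second addition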
MrgX1 ag = agonists of human MrgX1 receptor; Q96LB2; MrgX1-HEK293 cells, Fluo-4 calcium fluorescence, agonist mode; stronger effect = higher value; B-score at 10 µM; actives 0.44% (n = 310,000); AID 588627;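 active = calcium response B-score plate-corrected fluorescence ratio at least 3 library SD, with starting fluorescence B-score inside 5 SD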
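System – MrgX1-expressing HEK293 cells · Incubation – cells plated overnight, dye loaded 0.5 h 37 °C, 0.5 h room temperature · Technique – kinetic Fluo-4 NW fluorescence of intracellular calcium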
RGS4 pot = potentiators or activators of RGS4. HEK293 M3R/inducible RGS4, carbachol calcium flux Fluo4; stronger effect = lower value. B-score at 10 µM. actives 0.92% (n = 310,000);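 active = B-score of the integrated calcium signal more than 4 SD below the library mean, with starting fluorescence not abnormally high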;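 note: negative B-score means reduced calcium response which marks RGS4 activation or potentiation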
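Test system: HEK293 cells with stable M3R and inducible RGS4; also added: carbachol at ECmax as muscarinic agonist stimulus; schedule: dye loading 30 min 37 °C, buffer rest 30 min RT; technique: kinetic calcium fluorescence imaging with Fluo4-AM dye, 2 µM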
RGS4 block = inhibitors of human RGS4 | HEK293 M3R/RGS4 inducible, Fluo-4 calcium flux; stronger effect = higher value; triggered by carbachol at its EC20 | actives 0.45% (n = 310,000) | P49798 | B-score at 10 µM;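 active = B-score, a plate-corrected calcium signal, over three deviations above library mean, with baseline fluorescence within five deviations of library mean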;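 note: RGS4 expression induced by doxycycline in cells with stable M3 receptor; B-score is computed from the integrated fluorescence ratio over baseline after carbachol; higher B-score means a larger calcium signal and so more RGS4 inhibition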
Target sequence (P49798 whole entry, looked up): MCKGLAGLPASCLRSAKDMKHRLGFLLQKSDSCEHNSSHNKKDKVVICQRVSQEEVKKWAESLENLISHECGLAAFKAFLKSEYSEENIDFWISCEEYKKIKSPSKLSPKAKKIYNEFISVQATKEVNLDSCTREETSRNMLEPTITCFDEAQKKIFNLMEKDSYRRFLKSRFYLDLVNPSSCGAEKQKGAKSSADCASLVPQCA
Numbers stand for hits. Rows were chosen to be rich in hits. Some 3.5% of all compounds tested hit in one or more screens of this group.

For Cc1cccc(CSC(Nc2ccc(F)cc2)=C(C#N)C#N)c1 the results were MrgX1 antag -6.6, MrgX1 allo act inactive, MrgX1 ag inactive, RGS4 pot inactive and RGS4 block inactive.
`O=C(O)Cc1sc(N/N=C\c2ccccc2)nc1-c1ccccc1` gave MrgX1 antag -6.2, MrgX1 allo act inactive, MrgX1 ag inactive, RGS4 pot inactive and RGS4 block inactive.
CS(=O)(=O)c1ccc(NC(=O)CCN2C(=O)C3CCCCC3C2=O)cc1 (stereo not drawn) was read as MrgX1 antag inactive, MrgX1 allo act inactive, MrgX1 ag inactive, RGS4 pot inactive and RGS4 block inactive.
`CCOC(=O)Cc1csc(NC(=O)Nc2ccc(Cl)cc2)n1` gave MrgX1 antag inactive, MrgX1 allo act inactive, MrgX1 ag inactive, RGS4 pot inactive and RGS4 block inactive.
For COc1cc([C@@H]2CC=C(C(=O)O)[C@H](c3ccc(Cl)cc3)N2S(=O)(=O)c2ccc(C)cc2)cc(OC)c1OC the results were MrgX1 antag inactive, MrgX1 allo act inactive and MrgX1 ag inactive.
Screening Cc1ccc(S(=O)(=O)N2[C@@H](c3ccc(F)cc3)C(C(=O)O)=CC[C@H]2c2ccc3c(c2)OCO3)cc1 returned MrgX1 antag inactive, MrgX1 allo act 9.5 and MrgX1 ag inactive.
O=C1CN(C(=O)c2ccc(F)cc2)c2ccccc2N1 was read as MrgX1 antag inactive, MrgX1 allo act inactive, MrgX1 ag inactive, RGS4 pot inactive and RGS4 block inactive.
For Cc1ccc(OCc2nc(-c3ccc(Cl)cc3)n[nH]2)cc1 the results were MrgX1 antag inactive, MrgX1 allo act inactive, MrgX1 ag inactive, RGS4 pot inactive and RGS4 block inactive.
For COCCCNC(=O)CN1C(=O)COc2ccc(S(=O)(=O)N3CCCCCC3)cc21 the results were MrgX1 antag inactive, MrgX1 allo act inactive, MrgX1 ag inactive, RGS4 pot inactive and RGS4 block inactive.
Screening COc1ccc2c(C)cc(N3CCN(Cc4ccccc4)CC3)nc2c1 returned MrgX1 antag inactive, MrgX1 allo act inactive, MrgX1 ag inactive, RGS4 pot inactive and RGS4 block inactive.
Cc1ccc(-c2csc(NC(=O)COC(=O)c3cccc(S(=O)(=O)N4CCOCC4)c3)n2)cc1 was read as MrgX1 antag -4.85, MrgX1 allo act inactive, MrgX1 ag inactive, RGS4 pot inactive and RGS4 block inactive.
COc1cc(/C=N/NC(=O)C23CC4CC(CC(C4)C2)C3)cc(Br)c1O was read as MrgX1 antag inactive, MrgX1 allo act inactive, MrgX1 ag inactive, RGS4 pot inactive and RGS4 block inactive.
`CCCN(CCC)C1=N/C(=C\c2ccco2)C(=O)N1c1ccccc1` gave MrgX1 antag inactive, MrgX1 allo act 6.9, MrgX1 ag inactive, RGS4 pot inactive and RGS4 block inactive.
`CCCN1CC(O)=C(C#N)C1=O` gave MrgX1 antag inactive, MrgX1 allo act inactive, MrgX1 ag inactive, RGS4 pot inactive and RGS4 block inactive.
Screening CN1C(=O)Cc2cc(S(=O)(=O)N3CCN(c4cccc(C(F)(F)F)c4)CC3)ccc21 returned MrgX1 antag inactive, MrgX1 allo act inactive, MrgX1 ag inactive, RGS4 pot inactive and RGS4 block inactive.
For COc1ccc(-c2cn(-c3ccc(OC)cc3)c3[n+]2-c2ccccc2CC3)cc1 the results were MrgX1 antag -7.9, MrgX1 allo act inactive, MrgX1 ag inactive, RGS4 pot inactive and RGS4 block inactive.
Cc1c(Br)c([N+](=O)[O-])nn1CC(=O)NCc1cccs1 was read as MrgX1 antag -4.8, MrgX1 allo act inactive, MrgX1 ag inactive, RGS4 pot inactive and RGS4 block inactive.
Screening CCOC(=O)C1=C(N)n2c(s/c(=C/c3ccco3)c2=O)=C(C(=O)OC)C1c1ccco1 (stereo not drawn) returned MrgX1 antag -5.7, MrgX1 allo act inactive, MrgX1 ag inactive, RGS4 pot inactive and RGS4 block inactive.
CCn1nnnc1SCC(=O)c1cccc(OC)c1 was read as MrgX1 antag inactive, MrgX1 allo act inactive, MrgX1 ag inactive, RGS4 pot inactive and RGS4 block inactive.
Screening Nc1nc(CN2CCN(Cc3ccc4c(c3)OCO4)CC2)nc(Nc2ccccc2)n1 returned MrgX1 antag inactive, MrgX1 allo act inactive, MrgX1 ag inactive, RGS4 pot inactive and RGS4 block inactive.
Cc1cc(C)cc(NC(=O)NCc2c(-c3ccccc3)noc2C)c1 was read as MrgX1 antag inactive, MrgX1 allo act inactive, MrgX1 ag inactive, RGS4 pot inactive and RGS4 block inactive.
For CN(C)c1ccsc1C(=O)NNS(=O)(=O)c1ccc(Cl)cc1 the results were MrgX1 antag inactive, MrgX1 allo act inactive, MrgX1 ag inactive, RGS4 pot inactive and RGS4 block inactive.
O=C(CCc1nnc(CCCCc2ccccc2)o1)NCCN1CCOC1=O was read as MrgX1 antag -5.3, MrgX1 allo act inactive, MrgX1 ag inactive, RGS4 pot inactive and RGS4 block inactive.
For COc1ccc(/C=C2\C(=N)N3N=C(CC(=O)N4CCCCC4)SC3=NC2=O)cc1 the results were MrgX1 antag inactive, MrgX1 allo act inactive, MrgX1 ag 38, RGS4 pot inactive and RGS4 block inactive.
Cc1cc(C)c2nc(N3CCC(C(=O)NCCCN4CC(C)CC(C)C4)CC3)sc2c1 (stereo not drawn) was read as MrgX1 antag inactive, MrgX1 allo act inactive, MrgX1 ag inactive, RGS4 pot -10 and RGS4 block inactive.
For Cc1cccc(C)c1OCc1cc(C(=O)N2CCC(C3CCCCC3)C2)no1 (stereo not drawn) the results were MrgX1 antag inactive, MrgX1 allo act inactive, MrgX1 ag inactive, RGS4 pot -7.6 and RGS4 block inactive.
For COc1ccc(-n2nnnc2S(=O)(=O)CC(=O)N2CCCCC2)cc1 the results were MrgX1 antag inactive, MrgX1 allo act inactive and MrgX1 ag inactive.
For CC(Oc1ccccc1Cl)C(=O)Nc1ccc(S(=O)(=O)N2CCCC2)cc1 (stereo not drawn) the results were MrgX1 antag inactive, MrgX1 allo act inactive, MrgX1 ag inactive, RGS4 pot -7.2 and RGS4 block inactive.
For CCC1=NN2C(=N)/C(=C/c3ccc(OS(=O)(=O)c4ccccc4)cc3)C(=O)N=C2S1 the results were MrgX1 antag inactive, MrgX1 allo act inactive, MrgX1 ag 38.8, RGS4 pot inactive and RGS4 block inactive.
For Cc1nc2c(c(C)nn2-c2ccccc2)c(C)c1CCC(=O)Nc1ccc(CN2CCCC2)cc1 the results were MrgX1 antag inactive, MrgX1 allo act 12, MrgX1 ag inactive, RGS4 pot inactive and RGS4 block inactive.
`COc1ccc(OC)c(S(=O)(=O)Nc2c(NC3CCCCC3)c3ccccc3oc2=O)c1` gave MrgX1 antag inactive, MrgX1 allo act inactive, MrgX1 ag inactive, RGS4 pot inactive and RGS4 block inactive.

Screens from PubChem BioAssay.
